Assay results from the EternaBench riboswitch data.

Test system: MS2 coat protein
Assay: apparent Kd, MS2 coat protein; higher = weaker binding; RNA-MaP array
Summary of the method: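 Apparent Kd values come from the median of binding-curve fits to single clusters. To obtain them, designed RNAs transcribed on an Illumina sequencing chip from sequenced DNA templates were incubated at room temperature with fluorescently labeled MS2 coat protein at 1.5 nM to 3 μM, with or without input ligand, for 0.8–1.5 h at the lowest and 10–20 min at the highest concentrations. Designs measured on fewer than 10 clusters were excluded.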

[1] = designed as: ON switch for flavin mononucleotide, no ligand
[2] = ligand present: flavin mononucleotide, designed as: ON switch for flavin mononucleotide
[3] = designed as: OFF switch for flavin mononucleotide, no ligand
[4] = ligand present: flavin mononucleotide, designed as: OFF switch for flavin mononucleotide
[5] = designed as: ON switch for tryptophan, no ligand
[6] = ligand present: tryptophan, designed as: ON switch for tryptophan
[7] = designed as: ON switch for theophylline, no ligand
[8] = ligand present: theophylline, designed as: ON switch for theophylline

| Sequence | apparent Kd [3] [nM] | apparent Kd [4] [nM] | further results |
| --- | --- | --- | --- |
| CGAAGAAAACGGAAAUCAAUAACAUGAGGAUCACCCAUGUCUCAGGAUAUAAGAGAAGGAUGUAGUUAGAAGGGAGAGUUAUGU | – | – | apparent Kd [1]: 54.7 nM; apparent Kd [2]: 42.4 nM |
| CGACCGCACGAGAAGGCUAGACAGCGGCGAUCUAGAGGAUAUCGACAUUCAACAUGAGGAUCACCCAUGUGAUUCCAACAAGCU | 57.8 | 69.6 | – |
| CGACUAACGUGAGGAUAUAGUCCGGAAAGACAUUUUCGUCAAGACAUGAGGAUCACCCAUGUCCUCUAGAAGGCACUCGGAACA | – | – | apparent Kd [1]: 45.1 nM; apparent Kd [2]: 30.5 nM |
| CGAGAAUAUACAGGAUAUGGCGGAACCCAUUACAUGAGGAUCACCCAUGUACCAUGGAAAAGAGUCCAGAAGGGUAGAAUCAAA | – | – | apparent Kd [1]: 8.1 nM; apparent Kd [2]: 6.19 nM |
| CGCAAACUAGGAUAUACAGGGCGAAAACGUUUACUUGGAUAACAUGAGGAUCACCCAUGUAGAAGGAGUUCUUA | 28.9 | 160 | – |
| CGCAGCAUCUAGAAGGGCGAAUCAACAAUACAACUAGUGAACAUGAGGAUCACCCAUGUAAUGACGCAGGAUAUAGUAGCAAAG | – | – | apparent Kd [1]: 26.5 nM; apparent Kd [2]: 13.7 nM |
| CGGGACAUGAGGAUCACCCAUGUACGAUCCCGAGGACCGGUACGGCCGCCACUCGCUAGCGUUGAGUCGCGACUUUCAUAACUAA | – | – | apparent Kd [5]: 74.4 nM; apparent Kd [6]: 43.3 nM |
| CGGUGAUUCGUAGGAUAUGUAUGAAGCUAGAGAACAGAAGGACGUCGCUACAAAAUUCAAAAUUACAUGAGGAUCACCCAUGUA | – | – | apparent Kd [1]: 25.2 nM; apparent Kd [2]: 16.4 nM |
| CGUAACCAAGGAUAUACAUGAGGAUCACCCAUGUAUCGGGUCGGUCUGGGUCCAAUAAGUAGAAGGUGGCUGAU | 29.3 | 39.7 | – |
| CGUAUAGCAGGAUAUACAUGAGGAUCACCCAUGUUUUUCGUUGUGUGGUGCCAAGCGUGUAGAAGGGCUUCCUC | 52.4 | 56.8 | – |
| CGUCAACAUGAGGAUCACCCAUGUUUCGAUACCAGUGACCCUCUCCACCCUUGGCAGCGAGCGCCCGCGCCUGAUAAAUCUUCUA | – | – | apparent Kd [7]: 12.1 nM; apparent Kd [8]: 14.2 nM |
| CGUCGAUAACCACAUGAGGAUCACCCAUGUAAUGUGGUGUGGAGAAGGUCGUGCUAGUUCUAUACGAAGGAUAUCCACGAAUCU | 124 | 98.3 | – |
| CGUUAAGGCGAGAAGGUGCCGUCCAACAUGAGGAUCACCCAUGUCGGUCGGUGAAUCAAGAGACGCAAGGAUAUCGACAUUAAC | 3.01 | 3.46 | – |
| CUAAAUUACGCGUAGGAUAUAUUAAAGACUACAUGAGGAUCACCCAUGUCACUUAAACCACGAGAAUAGAAGGACGUAGAAAGAGA | – | – | apparent Kd [1]: 8.77 nM; apparent Kd [2]: 9.06 nM |
| CUAAGAGUUACGGCCGCCACUAGUUGGGAUCCGCCCGUAAAAUCACAUGAGGAUCACCCAUGUCCUAGGACCGGGUAAUCGCAUU | – | – | apparent Kd [5]: 265 nM; apparent Kd [6]: 142 nM |
| CUAGAACAUGAGGAUCACCCAUGUCAGGAUAUUCUUGGAUGCAUCCAAGCGAAAACAAGAAGAAGGGACGUAUA | 10.8 | 10.4 | – |
| CUCUAAUAAUAUUUCAACAUGAGGAUCACCCAUGUAAUCAGCAAGGAUAUGGUCUUGAUAAGAACCCAGAAGGUGCAUAUAGAU | – | – | apparent Kd [1]: 22.7 nM; apparent Kd [2]: 14.9 nM |
| CUCUGCUACCGGACUGGUUGGACAUGAGGAUCACCCAUGUACGAGGAUAUACGAAGAAGAACCAGGUAGAAGGCGUUUGGGUAC | 14.4 | 28.1 | – |
| CUGUGCGAACAGAAGGUGGCGUGUUAUCGGGACCAAGGAUAUGUUUACUAUUGUGACAAUUCACAUGAGGAUCACCCAUGUACA | 21.7 | 15.3 | – |
| CUUAGGUGAGGAUAUCCUGAAUGGGUCGCUACCAGCCGUUCGGAGAAGGCACAUGAGGAUCACCCAUGUUUUGA | 34.6 | 25.5 | – |
| CUUCAACAUGAGGAUCACCCAUGUAAGGAUAUCUGCCUCACAGCACCAAAGUGCGGGAAGAGAAGGUACGUAGU | 15.4 | 14.5 | – |

| Sequence | apparent Kd [3] [nM] | apparent Kd [4] [nM] | further results |
| --- | --- | --- | --- |
| CUUGUAACCUAAGGAUAUGAUUAGGGCAUCACAUGAGGAUCACCCAUGUGGCGUGAUCCGAGCCUUCAGAAGGUAGGGGAGCAU | 475 | 479 | – |
| CUUUACAUAUGUAUGUGGGUUACAUGAGGAUCACCCAUGUGAAGAAGGCUCACCUCAAGCGCAAGAGAGGAUAUUCACGGGUCC | 60.8 | 104 | – |
| GAACCUAUAGGAUAUACAUGAGGAUCACCCAUGUAGCCAUCUAUUCGUGGGACUAGGUGUAGAAGGAUAGCAAA | 12.7 | 11.8 | – |
| GAAGCGUGAGCAGGAUAUUUAGACAUGAGGAUCACCCAUGUGUGCUAACUAGAAUGCAGGUUUUUAAAGAAGGGCUCCUAGAUU | – | – | apparent Kd [1]: 11.4 nM; apparent Kd [2]: 7.11 nM |
| GACACCCAAGGAUAUCAAUGAAUCAACAUGAGGAUCACCCAUGUCGUCACCAGAUUAAACUGAGAAGGAGGAGAAA | 11.4 | 9.75 | – |
| GACCCACAUGAGGAUCACCCAUGUCAGGAUAUCCGAUCGUCAAAGACCCAAAUAAUUAGGAGAAGGGACAUUAA | 15 | 15.4 | – |
| GAGAGGCGCUAGAAGGCACGCGUUCGGAUUGAGUGAGGAUAUAGUCCUCUGCCACAUGAGGAUCACCCAUGUAGUUUGAUAGAG | – | – | apparent Kd [1]: 6.28 nM; apparent Kd [2]: 6.12 nM |
| GAGCACUUAGGAUAUUGGUUGACACACAUGAGGAUCACCCAUGUGAUUCCUGCCUUUAACCAAGAAGGAAGAGUAU | 14.7 | 13.5 | – |
| GAUACGCAGUCGGCCGCCACUUGCUAAGGUGACAAACCAAAACAUGAGGAUCACCCAUGUCUGAUAAGGACCGGGACCACCAUGG | – | – | apparent Kd [5]: 79.5 nM; apparent Kd [6]: 81.1 nM |
| GAUCUAUCAGGAUAUAAGGCCUUGAACAUGAGGAUCACCCAUGUCCUCUUGGUUGCCGCGUUAGAAGGGAUGUGUU | 202 | 171 | – |
| GAUUACGGUCUAGGAUAUUGAUUGGCACAUGAGGAUCACCCAUGUCUGUGAGAUCAGCAUACAAGCAAGAAGGAGAUGCGGUCU | 10.6 | 10.9 | – |
| GAUUUGUGAGGAUAUCAUUAGAAACAAGUAUGAGGCGAAAGUGAGAAGGCACAUGAGGAUCACCCAUGUUGGAA | 15 | 15.7 | – |
| GCAGGCGAAGGAUAUACAUGAGGAUCACCCAUGUGUCAAACAAUAAUACCACUCAACUGUAGAAGGUCGGGCGA | 13.9 | 11.4 | – |
| GCAUCAUGAACGGCCGCCACUAAGGAAUGAGCGGCUCUUGCGAUACAUGAGGAUCACCCAUGUCUUAGGACCGGGUUCAUUGUCA | – | – | apparent Kd [5]: 234 nM; apparent Kd [6]: 127 nM |
| GCCUAGGGUCAAGGAUAUCACCCAGUGGUCCGUACAUGAGGAUCACCCAUGUCACCGGGAACGGGUGAGAAGGUGAAAAGUCGA | – | – | apparent Kd [1]: 13.9 nM; apparent Kd [2]: 9.93 nM |
| GCGGGACUGUAGAAGGGUUAUCCUUAAGGUCUGAUCACAUGAGGAUCACCCAUGUAACGGGUGGAACAGGAUAUACCAGAUCGC | 42 | 48.4 | – |
| GCGUGGUAAGGAUAUGUGUACGUCCGGUAGUAUAGCGUACAACAGAAGGUACAUGAGGAUCACCCAUGUGUCCG | 7.03 | 7.94 | – |
| GCUACACAGGACCGUACUAAGGAUUCGCCUCGAGGACCGGUACGGCCGCCACUCGUUGCGCGACAUGAGGAUCACCCAUGUGUUC | – | – | apparent Kd (designed as: OFF switch for tryptophan, no ligand): 46 nM; apparent Kd (ligand present: tryptophan, designed as: OFF switch for tryptophan): 36.7 nM |
| GCUACACAUGAGGAUCACCCAUGUAUGCAUAGACGAGGAUAUAGACCACCUCCCGGGAUACUAGAAGGCGUGAUAU | – | – | apparent Kd [1]: 19.3 nM; apparent Kd [2]: 10.3 nM |
| GCUUCACAUGAGGAUCACCCAUGUCCGGAUACCAGCUCUCCAGACAGCCCUUGGCAGCCGAGCGCCCGAUUAUAUACCCUAGGAG | – | – | apparent Kd [7]: 22 nM; apparent Kd [8]: 29.9 nM |
| GGCGAGACCCAGAAGGUUCGUCCGGAUCCGCGAUAAUACAUGAGGAUCACCCAUGUAAGACCGGGAAAGGAUAUGGGAACAGCG | – | – | apparent Kd [1]: 6.54 nM; apparent Kd [2]: 6.02 nM |
